Results published in ChEMBL document CHEMBL1165943, “Design and synthesis of new anticancer pyrimidines with multiple-kinase inhibitory effect” (Bioorg Med Chem, 2010).

Tests used:
Assay type in all cases: functional
CCRF-CEM = assay: Cytotoxicity against human CCRF-CEM cells assessed as cell growth at 10 uM; settings: for growth at 10 µM: Homo sapiens, CCRF-CEM, read-out: Activity
Outline: (§1)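 Single-concentration screen at 10 μM across the 60-cell-line panel (nine tissue types); growth percentage recorded per cell line, with inhibition taken as 100 minus growth percentage.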

HL-60(TB) = assay: Cytotoxicity against human HL-60(TB) cells assessed as cell growth at 10 uM; settings: for growth at 10 µM: Homo sapiens, HL-60, read-out: Activity
Outline: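 Single-concentration 10 µM screen of HL-60(TB) within the 60-line panel, grown in RPMI 1640 with 5% FBS. The drug from DMSO stock is incubated 48 h at 37 °C, settled cells are TCA-fixed and SRB-stained, and absorbance is read at 515 nm. Percent growth is reported, and inhibition % is taken as 100 minus growth %.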

[1] = Cytotoxicity against human […] cells assessed as cell growth at 10 uM; settings: for growth at 10 µM: Homo sapiens, RPMI8266, read-out: Activity
Outline: (§2)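 Single-dose screen at 10 μM across the 60-cell-line panel. Cells grown in RPMI 1640 with 5% FBS and 2 mM L-glutamine, seeded at 5,000–40,000 cells/well according to doubling time, and treated 24 h later. Exposure lasted 48 h at 37 °C, 5% CO₂. Adherent cells were fixed with cold TCA, suspension cells were fixed settled, and both were stained with SRB and read at 515 nm. Growth % was recorded, with inhibition % = 100 − growth %.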

A549 = assay: Cytotoxicity against human A549 cells assessed as cell growth at 10 uM; settings: for growth at 10 µM: Homo sapiens, A549, read-out: Activity; outline: as §1
HOP-62 = assay: Cytotoxicity against human HOP62 cells assessed as cell growth at 10 uM; settings: for growth at 10 µM: Homo sapiens, HOP-62, read-out: Activity; outline: as §1
HOP-92 = assay: Cytotoxicity against human HOP92 cells assessed as cell growth at 10 uM; settings: for growth at 10 µM: Homo sapiens, HOP-92, read-out: Activity; outline: as §1
NCI-H460 = assay: Cytotoxicity against human NCI-H460 cells assessed as cell growth at 10 uM; settings: for growth at 10 µM: Homo sapiens, NCI-H460, read-out: Activity; outline: as §2
COLO 205 = assay: Cytotoxicity against human COLO205 cells assessed as cell growth at 10 uM; settings: for growth at 10 µM: Homo sapiens, COLO 205, read-out: Activity; outline: as §1
HT-29 = assay: Cytotoxicity against human HT-29 cells assessed as cell growth at 10 uM; settings: for growth at 10 µM: Homo sapiens, HT-29, read-out: Activity; outline: as §1
SF-268 = assay: Cytotoxicity against human SF268 cells assessed as cell growth at 10 uM; settings: for growth at 10 µM: Homo sapiens, SF-268, read-out: Activity; outline: as §2
SNB-19 = assay: Cytotoxicity against human SNB19 cells assessed as cell growth at 10 uM; settings: read-out: Activity; outline: as §2
U-251 = assay: Cytotoxicity against human U251 cells assessed as cell growth at 10 uM; settings: for growth at 10 µM: Homo sapiens, U-251, read-out: Activity; outline: as §2
LOX IMVI = assay: Cytotoxicity against human LOXIMVI cells assessed as cell growth at 10 uM; settings: for growth at 10 µM: Homo sapiens, LOX IMVI, read-out: Activity; outline: as §2
MDA-MB-435 = assay: Cytotoxicity against human MDA-MB-435 cells assessed as cell growth at 10 uM; settings: read-out: Activity; outline: as §2
UACC-257 = assay: Cytotoxicity against human UACC257 cells assessed as cell growth at 10 uM; settings: for growth at 10 µM: Homo sapiens, UACC-257, read-out: Activity; outline: as §2
UACC-62 = assay: Cytotoxicity against human UACC62 cells assessed as cell growth at 10 uM; settings: for growth at 10 µM: Homo sapiens, UACC-62, read-out: Activity; outline: as §2
OVCAR-4 = assay: Cytotoxicity against human OVCAR4 cells assessed as cell growth at 10 uM; settings: for growth at 10 µM: Homo sapiens, OVCAR-4, read-out: Activity; outline: as §2
OVCAR-8 = assay: Cytotoxicity against human OVCAR8 cells assessed as cell growth at 10 uM; settings: for growth at 10 µM: Homo sapiens, OVCAR-8, read-out: Activity; outline: as §2
RXF 393 = assay: Cytotoxicity against human RXF393 cells assessed as cell growth at 10 uM; settings: for growth at 10 µM: Homo sapiens, RXF 393, read-out: Activity; outline: as §2
[2] = Cytotoxicity against human Hs 578T cells assessed as cell growth at 10 uM; settings: read-out: Activity; outline: as §1
[3] = Growth inhibition of human NCI60 cells at 10 uM after 48 hrs by sulforhodamine B assay relative to control; settings: for inhibition of growth at 10 µM: Homo sapiens, NCI60, 48 h, read-out: GI
Outline: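 Single 10 µM dose across the 60-line panel for 48 h, with the same culture, TCA fixation and SRB 515 nm read-out. Inhibition % = 100 − growth %, given as the mean over the 60 cell lines.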

SN12C = assay: Cytotoxicity against human SN12C cells assessed as cell growth at 10 uM; settings: for growth at 10 µM: Homo sapiens, SN12C, read-out: Activity; outline: as §2

| SMILES | growth at 10 µM (CCRF-CEM) [%] | growth at 10 µM (HL-60(TB)) [%] | growth at 10 µM [1] [%] | growth at 10 µM (A549) [%] | growth at 10 µM (HOP-62) [%] | growth at 10 µM (HOP-92) [%] | growth at 10 µM (NCI-H460) [%] | growth at 10 µM (COLO 205) [%] | growth at 10 µM (HT-29) [%] | growth at 10 µM (SF-268) [%] | growth at 10 µM (SNB-19) [%] | growth at 10 µM (U-251) [%] | growth at 10 µM (LOX IMVI) [%] | growth at 10 µM (MDA-MB-435) [%] | growth at 10 µM (UACC-257) [%] | growth at 10 µM (UACC-62) [%] | growth at 10 µM (OVCAR-4) [%] | growth at 10 µM (OVCAR-8) [%] | growth at 10 µM [2] [%] | inhibition of growth at 10 µM [3] [%] | other results |
| --- | --- | --- | --- | --- | --- | --- | --- | --- | --- | --- | --- | --- | --- | --- | --- | --- | --- | --- | --- | --- | --- |
| c1ccc(-c2ccc(-c3ccnc(Nc4ccc(N(c5ccccc5)c5ccccc5)cc4)n3)cn2)cc1 | 73.1 | 91.8 | 110 | 77.1 | 122 | 151 | 84.4 | 116 | 89.5 | 90 | 135 | 87.2 | 131 | 98.5 | 106 | 96.9 | 93.4 | 79.5 | 76.8 | 0.97 | growth at 10 µM (RXF 393): 99.4% |
| CC(=O)c1ccc(-c2ccc(-c3ccnc(Nc4cc(C(F)(F)F)cc(C(F)(F)F)c4)n3)cn2)cc1 | 99.4 | 107 | 97.8 | 104 | 112 | 103 | 106 | 110 | 105 | 106 | 110 | 101 | 97.8 | 115 | 102 | 104 | 94.6 | 96.7 | 110 | -2.21 | growth at 10 µM (RXF 393): 113%; growth at 10 µM (SN12C): 93.6% |
| FC(F)(F)c1cc(Nc2nccc(-c3ccc(Nc4ccccc4)nc3)n2)cc(C(F)(F)F)c1 | 96.6 | 105 | 98.3 | 96.2 | 94 | 100 | 109 | 104 | 99.8 | 107 | 91.6 | 104 | 103 | 108 | 99.5 | 99.1 | 105 | 97.2 | 101 | 0.2 | growth at 10 µM (RXF 393): 107% |
| CC(=O)c1ccccc1-c1ccc(-c2ccnc(NC(=O)Nc3cc(C(F)(F)F)cc(C(F)(F)F)c3)n2)cn1.Cl | – | – | – | – | – | – | – | – | – | – | – | – | – | – | 102 | 94.3 | – | 90.8 | – | – | Activity (CCRF-CEM): 88.36%; Activity (HL-60(TB)): 98.79%; Activity [1]: 75.92%; Activity (A549): 93.55%; Activity (HOP-62): 90.22%; Activity (HOP-92): 101%; Activity (NCI-H460): 93.37%; Activity (COLO 205): 88.27%; Activity (HT-29): 95.08%; Activity (SF-268): 83.42%; Activity (U-251): 86.33%; Activity (LOX IMVI): 94.42%; Activity (OVCAR-4): 98.42%; Activity (RXF 393): 130.46%; growth at 10 µM (SN12C): 88.4%; growth inhibition (GI) [3]: 9.74% |
| FC(F)(F)c1cc(Nc2nccc(-c3cccnc3)n2)cc(C(F)(F)F)c1 | – | 101 | – | 93.8 | 104 | – | 103 | 119 | 92.1 | 99.5 | 94 | 98.7 | 100 | 102 | 111 | 102 | 121 | 102 | 103 | -0.32 | growth at 10 µM (RXF 393): 79%; growth at 10 µM (SN12C): 88% |
| CC(=O)c1ccccc1-c1ccc(-c2ccnc(NC(=O)Nc3cc(C(F)(F)F)cc(C(F)(F)F)c3)n2)cn1 | 79.3 | 101 | – | 86.8 | 95.6 | 89.9 | 95.9 | 90.9 | 96.3 | 94.4 | 91.5 | 85.1 | – | 98.1 | – | – | – | – | – | 11.3 | Activity [1]: 98.17%; Activity (LOX IMVI): 65.57%; Activity (UACC-257): 92.59%; Activity (UACC-62): 92.88%; Activity (OVCAR-4): -18.53%; Activity (OVCAR-8): 83.37%; Activity (RXF 393): 104.4%; Activity (SN12C): 96.07% |
| O=C(Nc1cc(C(F)(F)F)cc(C(F)(F)F)c1)Nc1nccc(-c2ccc(Nc3ccccc3)nc2)n1 | 96.8 | 99.7 | 102 | 105 | 103 | 116 | 103 | 136 | 94.4 | 117 | 109 | 113 | 112 | 129 | 112 | 101 | 114 | 103 | 102 | -6.98 | growth at 10 µM (SN12C): 106% |
